In ChEMBL document CHEMBL1130284, “Analogues of N alpha-(4-amino-4-deoxypteroyl)-N delta-hemiphthaloyl-L-ornithine (PT523) modified in the side chain: synthesis and biological evaluation” (J Med Chem, 1997):

Experiments:
786-0 [1] = assay: The IC50 value was measured on 786-0 cell line in ovarian tumor; type: functional, cell-based; details: Homo sapiens, in the assay text read “renal” for “ovarian”
How it was run: (§1)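 Standard NCI cell-line panel protocol. Cells plated in 96-well format and treated continuously with drug for 48 h. Total protein stained with Sulforhodamine B and IC50 derived.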

A549 = assay: In vitro antitumor activity against A549 human non-small lung carcinoma cells containing 10% fetal bovine serum; type: functional, cell-based
How it was run: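 Cells plated at 2000-3000/well in RPMI with 10% fetal bovine serum and left to adhere for 24 h at 37 °C in humidified 5% CO2. Drug (0.1-1000 nM) then added for a further 72 h of continuous exposure. Sulforhodamine B staining read-out. Growth taken as % of untreated controls and plotted against log drug concentration to give IC50.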

ACHN = assay: The IC50 value was measured on ACHN cell line in renal tumor type.; type: functional, cell-based; details: Homo sapiens; how it was run: as §1
DU-145 = assay: The IC50 value was measured on DU-145 cell line in prostate tumor type.; type: functional, cell-based; details: Homo sapiens; how it was run: as §1
EKVX = assay: The IC50 value was measured on EKVX cell line in NSCL tumor type.; type: functional, cell-based; details: Homo sapiens; how it was run: as §1
HCT-116 = assay: The IC50 value was measured on HCT116 cell line in colon tumor type.; type: functional, cell-based; details: Homo sapiens; how it was run: as §1
HT-29 = assay: The IC50 value was measured on HT-29 cell line in colon tumor type.; type: functional, cell-based; details: Homo sapiens; how it was run: as §1
KM12 = assay: The IC50 value was measured on KM-12 cell line in colon tumor type.; type: functional, cell-based; details: Homo sapiens; how it was run: as §1
NCI/ADR-RES = assay: The IC50 value was measured on MCF7-ADR cell line in breast tumor type.; type: functional, cell-based; details: Homo sapiens; how it was run: as §1
LOX IMVI [2] = assay: The IC50 value was measured on LOX IMVI cell line in melanoma tumor ty; type: functional, cell-based; details: Homo sapiens; how it was run: as §1
MCF7 = assay: The IC50 value was measured on MCF-7 cell line in breast tumor type; type: functional, cell-based; details: Homo sapiens; how it was run: as §1
Malme-3M = assay: The IC50 value was measured on MALME-3M cell line in melanoma tumor type; type: functional, cell-based; details: Homo sapiens; how it was run: as §1
NCI-H23 = assay: The IC50 value was measured on NCl-H23 cell line in NSCL tumor type.; type: functional, cell-based; details: Homo sapiens; how it was run: as §1
NCI-H460 = assay: The IC50 value was measured on NCl-H460 cell line in NSCL tumor type; type: functional, cell-based; details: Homo sapiens; how it was run: as §1
NCI-H522 = assay: The IC50 value was measured on NCl-H522 cell line in NSCL tumor type.; type: functional, cell-based; details: Homo sapiens; how it was run: as §1
OVCAR-3 [3] = assay: The IC50 value was measured on OVCAR-3 cell line in ovarian tumor; type: functional, cell-based; details: Homo sapiens; how it was run: as §1
OVCAR-8 = assay: The IC50 value was measured on OVCAR-8 cell line in ovarian tumor type.; type: functional, cell-based; details: Homo sapiens; how it was run: as §1
OVCAR-5 = assay: The IC50 value was measured on OVCAR-5 cell line in ovarian tumor type.; type: functional, cell-based; details: Homo sapiens; how it was run: as §1
PC-3 = assay: The IC50 value was measured on PC-3 cell line in prostate tumor type.; type: functional, cell-based; details: Homo sapiens; how it was run: as §1
SF-268 = assay: The IC50 value was measured on SF-268 cell line in CNS tumor type.; type: functional, cell-based; details: Homo sapiens; how it was run: as §1
SW-620 = assay: The IC50 value was measured on SW-620 cell line in colon tumor type.; type: functional, cell-based; details: Homo sapiens; how it was run: as §1
SF-539 = assay: The IC50 value was measured on SF-539 cell line in CNS tumor type.; type: functional, cell-based; details: Homo sapiens; how it was run: as §1
SK-MEL-28 = assay: The IC50 value was measured on SKMEL-28 cell line in melanoma tumor type.; type: functional, cell-based; details: Homo sapiens; how it was run: as §1
SNB-75 = assay: The IC50 value was measured on SNB-75 cell line in CNS tumor type.; type: functional, cell-based; details: Homo sapiens; how it was run: as §1
SCC-25 = assay: In vitro antitumor activity against SCC25 human head and neck squamous carcinoma cells containing 10% fetal bovine serum; type: functional, cell-based
How it was run: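 Clonogenic assay. Cells kept in Dulbecco's MEM with 10% FBS and hydrocortisone (400 µg/L). Exponential-phase cells preincubated without drug for 48 h, exposed to 0.01-5000 nM for 72 h, then replated in fresh medium. After 14 days, colonies of ≥5 cells stained with crystal violet and counted. Survival taken as % of untreated controls and IC50 estimated from a log-log plot. Replicate plates, at least three separate days.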

SK-MEL-5 = assay: The IC50 value was measured on SK-MEL-5 cell line in melanoma tumor type.; type: functional, cell-based; details: Homo sapiens; how it was run: as §1
UO-31 = assay: The IC50 value was measured on UO-31 cell line in renal tumor type.; type: functional, cell-based; details: Homo sapiens; how it was run: as §1
UACC-62 = assay: The IC50 value was measured on UACC-62 cell line in melanoma tumor type.; type: functional, cell-based; details: Homo sapiens; how it was run: as §1
HCT-15 = assay: The IC50 value was measured on HCT-15 cell line in colon tumor type.; type: functional, cell-based; details: Homo sapiens; how it was run: as §1
[4] = molecular target: T1, Dihydrofolate reductase (Homo sapiens) (UniProt P00374)
T1 sequence (whole entry): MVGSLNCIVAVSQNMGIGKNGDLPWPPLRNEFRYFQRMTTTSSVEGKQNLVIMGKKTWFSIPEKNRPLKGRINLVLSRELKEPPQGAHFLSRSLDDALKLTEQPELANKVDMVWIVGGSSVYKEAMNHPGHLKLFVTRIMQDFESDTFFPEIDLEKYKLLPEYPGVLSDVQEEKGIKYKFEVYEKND

Mus musculus [5] = assay: Tumor growth delay of subcutaneously implanted SCC-VII squamous cell carcinoma in mice; details: route subcutaneous
Mus musculus [6] = assay: Tumor size of subcutaneously implanted SCC-VII squamous cell carcinoma in mice on day 0; details: route subcutaneous
Mus musculus [7] = assay: Tumor size of subcutaneously implanted SCC-VII squamous cell carcinoma in mice on day 7; details: route subcutaneous
Mus musculus [8] = assay: Time to reach 10 mm Tumor size of subcutaneously implanted SCC-VII squamous cell carcinoma in mice; details: route subcutaneous
OVCAR-3 [9] = assay: The IC50 value was measured on OVCAR-3 cell line in ovarian tumor t; type: functional, cell-based; details: Homo sapiens; how it was run: as §1
786-0 [10] = assay: cells; details: Homo sapiens
LOX IMVI [11] = assay: The IC50 value was measured on LOX […] cell line in melanoma tumor ty; type: functional, cell-based; details: Homo sapiens; how it was run: as §1

SMILES	IC50 (A549) [nM]	IC50 (ACHN) [nM]	IC50 (DU-145) [nM]	IC50 (EKVX) [nM]	IC50 (HCT-116) [nM]	IC50 (HT-29) [nM]	IC50 (KM12) [nM]	IC50 (NCI/ADR-RES) [nM]	IC50 (MCF7) [nM]	IC50 (Malme-3M) [nM]	IC50 (NCI-H23) [nM]	IC50 (NCI-H460) [nM]	IC50 (NCI-H522) [nM]	IC50 (OVCAR-8) [nM]	IC50 (OVCAR-5) [nM]	IC50 (PC-3) [nM]	IC50 (SF-268) [nM]	IC50 (SW-620) [nM]	IC50 (SF-539) [nM]	IC50 (SK-MEL-28) [nM]	further results
Nc1nc(N)c2nc(CNc3ccc(C(=O)NC(CCCNC(=O)c4ccccc4C(=O)O)C(=O)O)cc3)cnc2n1 (stereo unspecified)	1.3	2.4	9.5	23	0.3	1.2	3.2	2.7	3.6	2	4.4	0.5	23	2.4	2.5	> 100	2.5	1.9	3.7	4.6	IC50 (786-0 [1]): 0.6 nM; IC50 (LOX IMVI [2]): 0.4 nM; IC50 (OVCAR-3 [3]): > 100 nM; IC50 (SNB-75): > 10000 nM; IC50 (SCC-25): 0.3 nM; IC50 (SK-MEL-5): 6 nM; IC50 (UO-31): 5.5 nM; IC50 (UACC-62): 1.8 nM; IC50 (HCT-15): 1.2 nM; IC50/[E] (nM milliunit-1) [4]: 2; TGD (Mus musculus [5]): 5 days; Tumor size (Mus musculus [6]): 2.1 mm; Tumor size (Mus musculus [7]): 6.8 mm; Time (Mus musculus [8]): 12 days
CN(Cc1cnc2nc(N)nc(N)c2n1)c1ccc(C(=O)N[C@@H](CCC(=O)O)C(=O)O)cc1 [METHOTREXATE]	23	40	23	> 1000	30	32	42	78	36	> 1000	43	28	229	31	> 1000	2	52	33	35	> 1000	IC50 (LOX IMVI [2]): 26 nM; IC50 (OVCAR-3 [9]): 398 nM; IC50 (SNB-75): > 10000 nM; IC50 (SCC-25): 27 nM; IC50 (SK-MEL-5): 87 nM; IC50 (UO-31): 191 nM; IC50 (UACC-62): 28 nM; IC50 (HCT-15): 30 nM; IC50 (786-0 [10]): 33 nM; TGD (Mus musculus [5]): 5 days; Tumor size (Mus musculus [6]): 1.6 mm; Tumor size (Mus musculus [7]): 7.3 mm; Time (Mus musculus [8]): 12 days
Nc1nc(N)c2nc(CNc3ccc(C(=O)NC(CCCCNC(=O)c4ccccc4C(=O)O)C(=O)O)cc3)cnc2n1 (stereo unspecified)	5.2	5.2	9.1	36	0.6	5.7	4.9	9.1	5	> 1000	9.2	4.2	> 1000	5.9	> 1000	5	8.4	3.4	26	> 1000	IC50 (LOX IMVI [11]): 0.9 nM; IC50 (OVCAR-3 [9]): > 1000 nM; IC50 (SK-MEL-5): 91 nM; IC50 (UO-31): 7.8 nM; IC50 (UACC-62): > 1000 nM; IC50 (HCT-15): 5.2 nM
Nc1nc(N)c2nc(CNc3ccc(C(=O)NC(CCCNC(=O)c4ccc(C(=O)O)cc4)C(=O)O)cc3)cnc2n1 (stereo unspecified)	3300	–	–	–	–	–	–	–	–	–	–	–	–	–	–	–	–	–	–	–	IC50 (SCC-25): 72 nM; IC50/[E] (nM milliunit-1) [4]: 2.8
